Laboratory results as given in ChEMBL document CHEMBL1128315, “1-(Fluorobenzyl)-4-amino-1H-1,2,3-triazolo[4,5-c]pyridines: synthesis and anticonvulsant activity” (1995).

How the values were obtained:
Rattus norvegicus [1] = assay: Anticonvulsant activity against maximal electroshock-induced seizures in Wistar rats following i.p. administration.; format: functional; conditions: ip
Outline: (§1)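 Male Charles River Wistar rats; maximal electroshock seizure test. Compounds given as solutions or fine dispersions in water or 0.5% methyl cellulose, micronized if not fully soluble. ED50 is the dose protecting 50% against hind limb extension, calculated by Miller–Tainter. Values with a standard error used four doses, at least 12 rats each. Values without one used three doses, six rats each.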

Rattus norvegicus [2] = assay: Anticonvulsant activity against maximal electroshock-induced seizures in Wistar rats following p.o. administration.; format: functional; conditions: po; outline: as §1

Row | Compound | ED50 (Rattus norvegicus [1]) | ED50 (Rattus norvegicus [2])
1 | CNc1nccc2c1nnn2Cc1cccc(F)c1.Cl | 10 mg/kg | –
2 | CCCNc1nccc2c1nnn2Cc1ccccc1F.Cl | 14.4 mg/kg | > 25 mg/kg
3 | Cl.Fc1ccccc1Cn1nnc2c(NC3CC3)nccc21 | 5.6 mg/kg | –
4 | CNc1nccc2c1nnn2Cc1ccc(F)cc1.Cl | 17 mg/kg | –
5 | CNc1nccc2c1nnn2Cc1ccccc1C(F)(F)F.Cl | > 25 mg/kg | –
6 | CCNc1nccc2c1nnn2Cc1ccccc1F.Cl | 8 mg/kg | 10 mg/kg
7 | CNc1nccc2c1nnn2Cc1cc(F)ccc1F.Cl | 5 mg/kg | –
8 | Cl.Nc1nccc2c1nnn2Cc1ccccc1 | 8.7 mg/kg | 20 mg/kg
9 | Cl.Nc1nccc2c1nnn2Cc1ccccc1F | 28.4 mg/kg | 11.5 mg/kg
10 | CC(C)Nc1nccc2c1nnn2Cc1ccccc1F.Cl | 14.2 mg/kg | > 25 mg/kg
11 | Cl.Nc1nccc2c1nnn2Cc1cc(F)ccc1F | 18 mg/kg | –
12 | O=C1NC(=O)C(c2ccccc2)(c2ccccc2)N1 [PHENYTOIN] | 10 mg/kg | 20 mg/kg
13 | Cl.Fc1ccccc1Cn1nnc2c(NCC3CC3)nccc21 | 40 mg/kg | –
14 | CNc1ncnc2c1ncn2Cc1ccccc1F [BW-A78U] | 1.7 mg/kg | 2.5 mg/kg
15 | CNc1nccc2c1nnn2Cc1ccccc1F.Cl | 4.6 mg/kg | 4.6 mg/kg
16 | CCN(C)c1nccc2c1nnn2Cc1ccccc1F.Cl | > 25 mg/kg | –
17 | CNc1nccc2c1nnn2Cc1ccccc1.Cl | 6.3 mg/kg | 10 mg/kg
